Test [1] in a line: Cell cycle arrest in human HL60 cells assessed as accumulation at subG0 phase at 1 uM after 24 hrs by propidium iodide-DNA fluorescence based FACS analysis (reference value: 5 %). It counts as functional. The following applies: HL-60. The gist of the method:
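HL-60 cells seeded at 0.5 × 10^6 cells/ml, exposed 24 h to compound (DMSO vehicle, <0.2% v/v). Pelleted at 400×g, PBS-washed, fixed in 70% ethanol at 4 °C overnight. RNase A treatment at 37 °C for 1.30 h, then propidium iodide staining for 20 min. Flow cytometry on 10,000 events, FL2-A vs FL2-W; subG0 (apoptotic) and phase populations gated.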

A short description of test [2]: Cytotoxicity against human PC3 cells assessed as cell growth inhibition at 1 uM after 48 hrs by MTT assay. The test is classed as functional. Conditions: PC-3, 48 h, read-out: GI. The gist of the method: (§1)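 Adherent lines at 70–75% confluence, grown at 37 °C in 5% CO2 with 10% FCS. Exposed 48 h to compound in DMSO (vehicle <0.2% v/v). MTT dye added 3 h before termination; formazan dissolved in DMSO, OD 570 nm with 620 nm reference. Growth inhibition expressed as % of untreated; IC50 taken from the dose series.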

Test [3] in a line: Cytotoxicity against human LS180 cells assessed as cell growth inhibition at 1 uM after 48 hrs by MTT assay. It counts as functional. Conditions: LS180, 48 h, read-out: GI. The gist of the method:
as §1
(Formazan colour is commonly taken as a measure of viable cells.)

The test system of test [4] is HL-60. The test is described as follows: Induction of apoptosis in human HL60 cells assessed as morphological alterations after 24 hrs by hoechst 33258 staining-based microscopic analysis. It counts as functional, cell-based. Put shortly:
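HL-60 cells at 0.5 × 10^6/ml were treated for 24 h with […] compound in DMSO vehicle (<0.2%). Cells were fixed in cold acetic acid:methanol (1:3) for 1 h on ice, spread on slides and air-dried overnight. Slides were stained with Hoechst 33258 for 30 min, mounted in glycerol:PBS and viewed by fluorescence microscopy at 20×. Morphology was checked by phase contrast. One of three experiments shown.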

Consider `C[C@H]1[C@@H](OCCOc2cccc(C(=O)/C=C/c3ccc(O)cc3)c2)O[C@@H]2O[C@@]3(C)CC[C@H]4[C@H](C)CC[C@@H]1[C@@]24OO3`, for which the figures for the Activity in test [1] and in test [4] were 65% and “Dose-dependent effect”, respectively. For the same compound, the figures for the inhibition of growth at 1 µM in test [2] and in test [3] were 22.8% and 24.7%, respectively.

`C[C@H]1[C@@H](OCCOc2ccc(/C=C/C(=O)c3ccc(O)cc3)cc2)O[C@@H]2O[C@@]3(C)CC[C@H]4[C@H](C)CC[C@@H]1[C@@]24OO3`: the inhibition of growth at 1 µM was found to be 25.4% in test [2] and 36.5% in test [3]. Moreover, in test [4], the Activity result was “Dose-dependent effect”.
